Experiments:
[1] = tested on: Japanese participants with type 2 diabetes; assay: HbA1c, change from baseline versus placebo; assay type: in vivo, human; conditions: for HbA1c, LS mean decrease from baseline versus placebo: P < .0001
Method in brief: (§1)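 Randomized, participant- and investigator-blind, placebo-controlled trial. Adults aged 20-70 with T2D for ≥1 year and BMI 20-35 kg/m2; metformin or DPP-4 inhibitor withdrawn ≥28 days before dosing. Once-weekly SC abdominal-wall injections for 8 weeks, rotating four sites. Escalation: 5 mg fixed; 2.5→5→10 mg; 5→10→15 mg. Change from baseline by mixed-effects model (regimen fixed, participant random, day and regimen-by-day terms); LS means, 95% CI, P<.05.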

[2] = tested on: participants with T2D; conditions: 26 weeks, cited from earlier work
[3] = tested on: Japanese participants with type 2 diabetes; assay: Serum lipids; assay type: in vivo, human
[4] = tested on: Japanese participants with type 2 diabetes; assay: Body weight, change from baseline versus placebo; assay type: in vivo, human; conditions: P < .0001
Method in brief: as §1

[5] = tested on: Japanese participants with type 2 diabetes; assay: Meal intake and subjective appetite sensation; assay type: in vivo, human
Method in brief: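 Once-weekly SC test compound (5, 10 or 15 mg groups, escalated) or placebo into the abdominal wall for 8 weeks. Standardized lunch and dinner are given and intake is recorded. Hunger, fullness, satiety and prospective food consumption are rated on a 100-mm VAS before and 4-5 h after the meal. Overall score is the mean of satiety, fullness, (100 − prospective consumption) and (100 − hunger).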

[6] = tested on: Japanese participants with type 2 diabetes; assay: Fasting plasma glucose, change from baseline versus placebo; assay type: in vivo, human; conditions: P < .0001
Method in brief: as §1

[7] = tested on: Japanese participants with type 2 diabetes; assay: Seven-point self-monitored plasma glucose; assay type: in vivo, human; conditions: week 2 to week 8, all doses of tirzepatide
Method in brief: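 Patients with T2D receive weekly SC injections of test compound (escalating to 5, 10 or 15 mg) or placebo into the abdominal wall for 8 weeks. Plasma glucose is self-monitored at seven time points across the day and profiled as an arithmetic mean at day 57. Change from baseline is analysed by mixed-effects model (regimen fixed, participant random) as LS means with 95% CI.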

[8] = Plasma tirzepatide pharmacokinetics, non-compartmental analysis; assay type: in vivo; conditions: human, sc, 5 mg
Method in brief: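 Noncompartmental PK on plasma drug levels after weekly SC abdominal dosing at 5 mg for weeks 1-8. Sampling spanned one 168-h interval after the day 1 dose and up to 840 h after the last dose on day 50. Steady-state CL/F and Vz/F were estimated as extravascular parameters and summarized descriptively by dose level.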

[9] = tested on: Japanese participants with type 2 diabetes; assay: Safety and tolerability; assay type: in vivo, human
[10] = 5-mg group (5 mg weeks 1-8), SC once weekly, 8 weeks, N = 11
[11] = 10-mg group (2.5 mg weeks 1-2, 5 mg weeks 3-4, 10 mg weeks 5-8), SC once weekly, N = 12
[12] = 15-mg group (5 mg weeks 1-2, 10 mg weeks 3-6, 15 mg weeks 7-8), SC once weekly, N = 16

CC[C@H](C)[C@H](NC(=O)[C@H](CC(C)C)NC(=O)[C@H](Cc1c[nH]c2ccccc12)NC(=O)[C@H](CCC(N)=O)NC(=O)[C@@H](NC(=O)[C@H](Cc1ccccc1)NC(=O)[C@H](C)NC(=O)[C@H](CCCCNC(=O)COCCOCCNC(=O)COCCOCCNC(=O)CC[C@H](NC(=O)CCCCCCCCCCCCCCCCCCC(=O)O)C(=O)O)NC(=O)[C@H](CCC(N)=O)NC(=O)[C@H](C)NC(=O)[C@@H](NC(=O)[C@H](CCCCN)NC(=O)[C@H](CC(=O)O)NC(=O)[C@H](CC(C)C)NC(=O)C(C)(C)NC(=O)[C@@H](NC(=O)[C@H](CO)NC(=O)[C@H](Cc1ccc(O)cc1)NC(=O)[C@H](CC(=O)O)NC(=O)[C@H](CO)NC(=O)[C@@H](NC(=O)[C@H](Cc1ccccc1)NC(=O)[C@@H](NC(=O)CNC(=O)[C@H](CCC(=O)O)NC(=O)C(C)(C)NC(=O)[C@@H](N)Cc1ccc(O)cc1)[C@@H](C)O)[C@@H](C)O)[C@@H](C)CC)[C@@H](C)CC)C(C)C)C(=O)N[C@@H](C)C(=O)NCC(=O)NCC(=O)N1CCC[C@H]1C(=O)N[C@@H](CO)C(=O)N[C@@H](CO)C(=O)NCC(=O)N[C@@H](C)C(=O)N1CCC[C@H]1C(=O)N1CCC[C@H]1C(=O)N1CCC[C@H]1C(=O)N[C@@H](CO)C(N)=O [tirzepatide]
HbA1c, LS mean decreases from baseline versus placebo, across treatment groups ([1]; 8 weeks, 95% CI 1.2%-1.9%, P < .0001 for all treatment groups): up to 1.6%
HbA1c, LS mean decrease from baseline versus placebo ([1]; week 8, 5-mg group, 95% CI 0.8%-1.5%): 1.1%
HbA1c, LS mean decrease from baseline versus placebo ([1]; week 8, 10-mg group, 95% CI 0.9%-1.7%): 1.3%
HbA1c, LS mean decrease from baseline versus placebo ([1]; week 8, 15-mg group, 95% CI 1.2%-1.9%): 1.6%
Body weight reduction ([2]; 5-, 10-, and 15-mg doses versus placebo): significant, dose‐dependent reductions in body weight for the 5‐, 10‐, and 15‐mg doses of tirzepatide versus placebo
HbA1c reduction ([2]; doses 1, 5, 10, and 15 mg, versus placebo): significant dose‐dependent reductions in HbA1c at all doses (1, 5, 10, and 15 mg) versus placebo
Triglyceride postdose (week 8), mean (SD) ([3]; 5-mg group, predose (week 1) 204 (56) mg/dL): 161 (51) mg/dL
Triglyceride postdose (week 8), mean (SD) ([3]; 10-mg group, predose (week 1) 172 (71) mg/dL): 122 (38) mg/dL
Triglyceride postdose (week 8), mean (SD) ([3]; 15-mg group, predose (week 1) 173 (121) mg/dL): 122 (55) mg/dL
Body weight, LS mean decrease from baseline (95% CI) versus placebo ([4]; week 8, 5-mg group): 3.4 (2.0‐4.8) kg
Body weight, LS mean decrease from baseline (95% CI) versus placebo ([4]; week 8, 10-mg group): 5.0 (3.6‐6.5) kg
Body weight, LS mean decrease from baseline (95% CI) versus placebo ([4]; week 8, 15-mg group): 6.6 (5.3‐7.9) kg
Overall appetite score ([5]; average of four VAS scores, among treatment groups (Figure S5)): overall appetite score was not different among the treatment groups
Hunger and fullness scores, visual analog scale, compared with placebo ([5]; lunch and dinner, all tirzepatide dose levels (Figure S5)): numerically decreased hunger and fullness scores
Percentage of meal intake compared with placebo ([5]; week 8, standardized meals (Figure S4)): dose‐dependent decrease in the percentage of meal intake compared with placebo
Fasting plasma glucose, LS mean decrease from baseline versus placebo (95% CI) ([6]; week 8, 5-mg group): 52.7 (35.9‐69.6) mg/dL
Fasting plasma glucose, LS mean decrease from baseline versus placebo (95% CI) ([6]; week 8, 10-mg group): 69.1 (52.3‐85.9) mg/dL
Fasting plasma glucose, LS mean decrease from baseline versus placebo (95% CI) ([6]; week 8, 15-mg group): 68.9 (53.2‐84.6) mg/dL
Seven-point SMPG daily profile compared with placebo [7]: improved overall daily SMPG profiles compared with placebo
Vd/F [8]: 5.27 L
Abdominal discomfort, treatment-emergent adverse event [9, 10]: 0 n (%)
Abdominal distension, treatment-emergent adverse event [9, 10]: 3 (27.3) n (%)
Blood triglycerides increased, treatment-emergent adverse event [9, 10]: 0 n (%)
Constipation, treatment-emergent adverse event [9, 10]: 0 n (%)
Decreased appetite, treatment-emergent adverse event [9, 10]: 5 (45.5) n (%)
Diarrhea, treatment-emergent adverse event [9, 10]: 0 n (%)
Dyspepsia, treatment-emergent adverse event [9, 10]: 0 n (%)
Headache, treatment-emergent adverse event [9, 10]: 0 n (%)
Lipase increased, treatment-emergent adverse event [9, 10]: 0 n (%)
Nausea, treatment-emergent adverse event [9, 10]: 1 (9.1) n (%)
Viral upper respiratory tract infection, treatment-emergent adverse event [9, 10]: 1 (9.1) n (%)
Vomiting, treatment-emergent adverse event [9, 10]: 1 (9.1) n (%)
White blood cell count increased, treatment-emergent adverse event [9, 10]: 1 (9.1) n (%)
Abdominal discomfort, treatment-emergent adverse event [9, 11]: 2 (16.7) n (%)
Abdominal distension, treatment-emergent adverse event [9, 11]: 1 (8.3) n (%)
Blood triglycerides increased, treatment-emergent adverse event [9, 11]: 0 n (%)
Constipation, treatment-emergent adverse event [9, 11]: 8 (66.7) n (%)
Decreased appetite, treatment-emergent adverse event [9, 11]: 6 (50.0) n (%)
Diarrhea, treatment-emergent adverse event [9, 11]: 3 (25.0) n (%)
Dyspepsia, treatment-emergent adverse event [9, 11]: 3 (25.0) n (%)
Headache, treatment-emergent adverse event [9, 11]: 3 (25.0) n (%)
Lipase increased, treatment-emergent adverse event [9, 11]: 1 (8.3) n (%)
Nausea, treatment-emergent adverse event [9, 11]: 0 n (%)
Vomiting, treatment-emergent adverse event [9, 11]: 1 (8.3) n (%)
White blood cell count increased, treatment-emergent adverse event [9, 11]: 0 n (%)
Abdominal discomfort, treatment-emergent adverse event [9, 12]: 4 (25.0) n (%)
Abdominal distension, treatment-emergent adverse event [9, 12]: 0 n (%)
Blood triglycerides increased, treatment-emergent adverse event [9, 12]: 1 (6.3) n (%)
Constipation, treatment-emergent adverse event [9, 12]: 8 (50.0) n (%)
Decreased appetite, treatment-emergent adverse event [9, 12]: 10 (62.5) n (%)
Diarrhea, treatment-emergent adverse event [9, 12]: 5 (31.3) n (%)
Dyspepsia, treatment-emergent adverse event [9, 12]: 0 n (%)
Headache, treatment-emergent adverse event [9, 12]: 1 (6.3) n (%)
Lipase increased, treatment-emergent adverse event [9, 12]: 2 (12.5) n (%)
Nausea, treatment-emergent adverse event [9, 12]: 2 (12.5) n (%)
Vomiting, treatment-emergent adverse event [9, 12]: 2 (12.5) n (%)
White blood cell count increased, treatment-emergent adverse event [9, 12]: 1 (6.3) n (%)
Tolerability ([9]; all tirzepatide doses (5-, 10-, 15-mg groups), SC once weekly, 8 weeks): all tirzepatide doses were well tolerated
Severe hypoglycemia or nocturnal hypoglycemia events ([9]; all treatment groups, 8 weeks): No severe hypoglycemia or nocturnal hypoglycemia events were reported
Injection-site or hypersensitivity AEs ([9]; all treatment groups, SC abdominal wall, 8 weeks): No injection‐site or hypersensitivity AEs were reported
Deaths or serious AEs ([9]; all treatment groups, SC once weekly, 8 weeks): No deaths or serious AEs occurred during the study
Systolic and diastolic blood pressure, mean predose ([9]; participants treated with tirzepatide (Figure S3)): no significant changes in blood pressure

— publication PMC9299227 (Diabetes, Obesity & Metabolism, 2021)
